Reference: ChEMBL document CHEMBL3046867, “Bioactive ryanoids from nucleophilic additions to 4,12-seco-4,12-dioxoryanodine” (J Med Chem, 1993)

Legend:
Musca domestica [1] = assay: Toxicity against SCR-susceptible Musca domestica (house fly) assessed as immobility compound administered by intrathoracic injection 1 to 2 hr after piperonyl butoxide treatment measured 4 hr post compound treatment relative to ryanodine; type: functional
Procedure, shortened: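 Adult female flies pretreated with piperonyl butoxide (5 μg in 0.5 μL acetone, ventral abdomen); 1-2 h later, 0.22 μL ryanoid in DMSO injected into the thorax. Knockdown scored at 4 h and KD50 derived. Ten flies per dose, 1.50-2-fold dose steps, two or more experiments (or single determinations where estimated).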

[2] = molecular target: Ryanodine receptor 1 (Oryctolagus cuniculus) (UniProt P11716); assay: Displacement of [3H]ryanodine from Ca2+-ryanodine receptor in Oryctolagus cuniculus (rabbit) skeletal muscle sarcoplasmic reticulum after 1 hr by competitive inhibition assay in presence of ATP relative to ryanodine
Ryanodine receptor 1 (Oryctolagus cuniculus), sequence (P11716 whole entry): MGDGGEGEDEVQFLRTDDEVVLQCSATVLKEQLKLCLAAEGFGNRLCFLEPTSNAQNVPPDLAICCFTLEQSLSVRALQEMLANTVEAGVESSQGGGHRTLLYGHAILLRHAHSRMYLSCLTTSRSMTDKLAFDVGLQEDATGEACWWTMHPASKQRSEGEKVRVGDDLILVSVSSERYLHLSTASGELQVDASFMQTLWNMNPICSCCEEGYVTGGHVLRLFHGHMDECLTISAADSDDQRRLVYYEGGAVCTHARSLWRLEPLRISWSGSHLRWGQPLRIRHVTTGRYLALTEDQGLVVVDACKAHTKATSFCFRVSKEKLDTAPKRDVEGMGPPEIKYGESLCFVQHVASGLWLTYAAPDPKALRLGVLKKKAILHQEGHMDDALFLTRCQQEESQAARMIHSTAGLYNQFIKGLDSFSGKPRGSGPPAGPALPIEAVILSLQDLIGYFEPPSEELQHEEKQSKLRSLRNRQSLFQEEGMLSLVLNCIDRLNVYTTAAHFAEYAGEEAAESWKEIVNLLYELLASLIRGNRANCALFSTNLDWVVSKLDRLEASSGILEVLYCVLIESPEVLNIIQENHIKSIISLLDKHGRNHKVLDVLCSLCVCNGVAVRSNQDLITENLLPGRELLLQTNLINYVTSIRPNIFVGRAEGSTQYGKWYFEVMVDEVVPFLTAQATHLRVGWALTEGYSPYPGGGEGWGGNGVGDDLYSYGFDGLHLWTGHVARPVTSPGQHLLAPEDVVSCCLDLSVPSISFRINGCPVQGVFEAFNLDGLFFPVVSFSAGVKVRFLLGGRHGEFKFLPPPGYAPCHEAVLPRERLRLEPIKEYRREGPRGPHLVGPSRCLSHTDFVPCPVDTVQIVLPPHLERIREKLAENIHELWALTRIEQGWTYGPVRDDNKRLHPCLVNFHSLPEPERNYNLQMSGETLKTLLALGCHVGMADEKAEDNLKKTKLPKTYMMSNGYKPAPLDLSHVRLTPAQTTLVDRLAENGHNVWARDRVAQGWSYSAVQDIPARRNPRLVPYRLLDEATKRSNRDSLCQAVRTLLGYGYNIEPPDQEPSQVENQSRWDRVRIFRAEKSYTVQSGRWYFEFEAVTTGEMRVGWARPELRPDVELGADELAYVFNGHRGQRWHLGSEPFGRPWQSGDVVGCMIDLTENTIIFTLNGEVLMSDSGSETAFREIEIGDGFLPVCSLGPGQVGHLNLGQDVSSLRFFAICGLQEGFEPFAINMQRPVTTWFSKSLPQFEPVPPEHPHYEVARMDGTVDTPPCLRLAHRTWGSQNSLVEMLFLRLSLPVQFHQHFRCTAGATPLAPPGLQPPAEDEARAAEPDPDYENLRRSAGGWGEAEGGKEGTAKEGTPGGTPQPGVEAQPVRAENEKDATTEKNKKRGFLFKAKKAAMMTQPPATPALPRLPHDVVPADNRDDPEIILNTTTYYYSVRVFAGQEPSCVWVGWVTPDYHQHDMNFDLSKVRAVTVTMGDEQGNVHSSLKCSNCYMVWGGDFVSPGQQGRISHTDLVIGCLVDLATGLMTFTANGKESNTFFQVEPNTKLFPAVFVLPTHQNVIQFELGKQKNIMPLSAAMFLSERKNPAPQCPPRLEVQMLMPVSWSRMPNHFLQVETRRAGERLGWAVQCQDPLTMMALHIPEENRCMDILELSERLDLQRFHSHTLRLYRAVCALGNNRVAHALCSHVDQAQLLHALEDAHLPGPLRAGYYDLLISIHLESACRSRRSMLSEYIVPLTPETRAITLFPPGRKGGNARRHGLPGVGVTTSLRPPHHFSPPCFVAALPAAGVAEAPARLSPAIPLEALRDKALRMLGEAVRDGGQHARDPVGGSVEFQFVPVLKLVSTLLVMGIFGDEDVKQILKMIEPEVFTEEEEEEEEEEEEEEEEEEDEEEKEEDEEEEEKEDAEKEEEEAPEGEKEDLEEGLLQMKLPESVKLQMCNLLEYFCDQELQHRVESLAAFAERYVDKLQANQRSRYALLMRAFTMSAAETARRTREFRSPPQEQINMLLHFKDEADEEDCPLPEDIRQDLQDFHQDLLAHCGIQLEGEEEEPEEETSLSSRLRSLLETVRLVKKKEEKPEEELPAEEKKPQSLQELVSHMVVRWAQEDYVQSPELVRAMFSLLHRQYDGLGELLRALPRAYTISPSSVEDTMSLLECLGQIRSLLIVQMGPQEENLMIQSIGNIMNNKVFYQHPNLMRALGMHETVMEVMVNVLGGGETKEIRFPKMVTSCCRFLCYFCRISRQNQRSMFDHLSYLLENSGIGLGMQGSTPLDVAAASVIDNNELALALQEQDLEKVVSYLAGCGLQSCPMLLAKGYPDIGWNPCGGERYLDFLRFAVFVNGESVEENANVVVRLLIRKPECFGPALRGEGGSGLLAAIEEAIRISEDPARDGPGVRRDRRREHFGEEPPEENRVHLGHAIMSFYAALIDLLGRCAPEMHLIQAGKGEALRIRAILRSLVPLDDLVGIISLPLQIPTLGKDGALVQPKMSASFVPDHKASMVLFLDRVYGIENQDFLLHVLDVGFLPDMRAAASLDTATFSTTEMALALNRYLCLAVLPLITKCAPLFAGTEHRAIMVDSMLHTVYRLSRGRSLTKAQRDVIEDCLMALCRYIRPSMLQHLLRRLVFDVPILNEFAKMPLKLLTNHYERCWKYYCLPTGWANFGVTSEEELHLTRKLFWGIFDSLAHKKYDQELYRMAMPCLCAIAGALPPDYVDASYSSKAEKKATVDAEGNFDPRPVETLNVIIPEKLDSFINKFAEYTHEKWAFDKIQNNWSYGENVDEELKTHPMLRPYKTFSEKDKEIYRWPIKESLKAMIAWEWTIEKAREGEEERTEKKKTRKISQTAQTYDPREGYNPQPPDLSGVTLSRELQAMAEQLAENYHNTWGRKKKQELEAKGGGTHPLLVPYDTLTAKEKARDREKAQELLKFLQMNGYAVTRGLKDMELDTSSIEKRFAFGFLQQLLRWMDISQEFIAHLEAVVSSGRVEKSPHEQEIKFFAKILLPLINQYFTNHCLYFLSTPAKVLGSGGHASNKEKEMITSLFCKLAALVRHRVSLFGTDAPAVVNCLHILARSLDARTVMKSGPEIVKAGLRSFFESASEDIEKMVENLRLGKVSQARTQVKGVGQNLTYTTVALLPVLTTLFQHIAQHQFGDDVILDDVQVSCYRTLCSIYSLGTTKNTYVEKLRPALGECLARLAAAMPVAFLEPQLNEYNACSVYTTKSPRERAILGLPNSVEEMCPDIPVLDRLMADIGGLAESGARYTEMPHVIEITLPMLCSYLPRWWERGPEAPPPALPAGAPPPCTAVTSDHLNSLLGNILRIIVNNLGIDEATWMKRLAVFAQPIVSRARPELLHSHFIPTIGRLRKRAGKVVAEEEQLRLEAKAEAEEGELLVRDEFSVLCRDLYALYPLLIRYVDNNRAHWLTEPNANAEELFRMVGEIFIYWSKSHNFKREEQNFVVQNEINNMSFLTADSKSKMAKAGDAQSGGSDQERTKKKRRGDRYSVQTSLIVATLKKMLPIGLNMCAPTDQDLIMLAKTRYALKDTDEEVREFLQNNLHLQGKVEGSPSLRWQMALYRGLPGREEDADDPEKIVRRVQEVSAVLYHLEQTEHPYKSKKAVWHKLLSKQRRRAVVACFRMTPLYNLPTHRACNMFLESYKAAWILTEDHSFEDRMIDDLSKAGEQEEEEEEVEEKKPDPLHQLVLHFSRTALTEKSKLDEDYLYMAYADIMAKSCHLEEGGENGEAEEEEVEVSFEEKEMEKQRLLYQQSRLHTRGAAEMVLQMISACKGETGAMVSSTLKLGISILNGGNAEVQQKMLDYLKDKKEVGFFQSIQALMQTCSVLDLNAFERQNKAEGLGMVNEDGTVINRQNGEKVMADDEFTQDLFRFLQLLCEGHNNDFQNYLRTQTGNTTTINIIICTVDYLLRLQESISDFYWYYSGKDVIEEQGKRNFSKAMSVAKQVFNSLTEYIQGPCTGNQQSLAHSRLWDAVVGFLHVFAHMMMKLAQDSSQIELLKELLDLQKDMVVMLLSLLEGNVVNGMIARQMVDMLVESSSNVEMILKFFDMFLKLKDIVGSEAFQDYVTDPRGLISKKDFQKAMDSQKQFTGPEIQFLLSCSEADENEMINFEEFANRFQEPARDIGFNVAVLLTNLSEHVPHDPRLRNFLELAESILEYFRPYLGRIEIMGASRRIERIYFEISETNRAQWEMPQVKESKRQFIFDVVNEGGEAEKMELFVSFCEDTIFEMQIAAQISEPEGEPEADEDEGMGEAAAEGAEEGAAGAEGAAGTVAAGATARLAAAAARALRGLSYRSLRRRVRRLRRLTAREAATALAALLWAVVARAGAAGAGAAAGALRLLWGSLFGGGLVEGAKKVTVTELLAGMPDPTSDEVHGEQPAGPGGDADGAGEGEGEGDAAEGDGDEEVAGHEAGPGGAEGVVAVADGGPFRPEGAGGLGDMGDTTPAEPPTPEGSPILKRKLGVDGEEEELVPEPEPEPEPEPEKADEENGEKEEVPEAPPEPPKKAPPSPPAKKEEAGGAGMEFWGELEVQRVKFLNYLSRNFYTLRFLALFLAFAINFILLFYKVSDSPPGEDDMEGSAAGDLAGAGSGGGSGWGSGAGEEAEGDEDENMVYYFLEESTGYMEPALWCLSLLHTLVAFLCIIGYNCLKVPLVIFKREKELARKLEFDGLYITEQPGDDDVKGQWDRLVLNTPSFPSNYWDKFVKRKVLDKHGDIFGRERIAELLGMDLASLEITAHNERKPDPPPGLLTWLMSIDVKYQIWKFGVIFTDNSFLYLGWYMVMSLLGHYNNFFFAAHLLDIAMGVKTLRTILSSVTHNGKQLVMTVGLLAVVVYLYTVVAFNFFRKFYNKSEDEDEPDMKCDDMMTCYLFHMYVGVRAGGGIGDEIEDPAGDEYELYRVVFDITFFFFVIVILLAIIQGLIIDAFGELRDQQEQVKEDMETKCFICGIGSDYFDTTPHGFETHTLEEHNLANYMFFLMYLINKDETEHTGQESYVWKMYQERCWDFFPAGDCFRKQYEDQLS
Procedure, shortened: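 Unlabeled ryanoid introduced in DMSO (1% final) before incubation. Filtration, washes in 150 mM KCl/10 mM Hepes pH 7.4. Nonspecific binding: 10 μM dehydroryanodine. IC50 from LIGAND; duplicate experiments.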

Musca domestica [3] = assay: Toxicity against SCR-susceptible Musca domestica (house fly) assessed as mortality compound administered by intrathoracic injection 1 to 2 hr after piperonyl butoxide treatment measured 24 hr post compound treatment relative to ryanodine; type: functional
[4] = molecular target: Ryanodine receptor 1 (Oryctolagus cuniculus) (UniProt P11716); assay: Displacement of [3H]ryanodine from Ca2+-ryanodine receptor in Oryctolagus cuniculus (rabbit) skeletal muscle sarcoplasmic reticulum after 2 hr by competitive inhibition assay relative to ryanodine
Procedure, shortened: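 No ATP. […] Ryanoid given in DMSO (1% final). Glass-fiber filtration; three washes with ice-cold buffer a using Tris HCl instead of Hepes. Nonspecific binding with 10 μM dehydroryanodine. IC50 calculated by LIGAND; duplicate experiments.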

[5] = molecular target: Ryanodine receptor 3 (Mus musculus) (UniProt A2AGL3); assay: Binding affinity to ryanodine receptor in Mus musculus albino Swiss-Webster (mouse) brain relative to ryanodine
Ryanodine receptor 3 = Ryanodine receptor 3 (Mus musculus, UniProt A2AGL3); assay: Binding affinity to ryanodine receptor in Mus musculus albino Swiss-Webster (mouse) brain
[6] = Toxicity in ip dosed Mus musculus albino Swiss-Webster (mouse) […]; type: organism-based; details: in vivo
Procedure, shortened: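 Male albino Swiss-Webster mice, 18–22 g; ryanoid given ip in methoxytriglycol (50 μL); mortality read at 24 h.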

Row | SMILES | Ratio (Musca domestica [1]) | Ratio [2] | Ratio (Musca domestica [3]) | Ratio [4] | Ratio [5] | IC50 (Ryanodine receptor 3) | LD50 [6]
1 | CC(C)[C@@]1(O)[C@@H](OC(=O)c2ccc[nH]2)C(=O)[C@@]2(C)C[C@]3(O)O[C@]4(C(=O)[C@]13C)[C@H](O)[C@@H](C)CC[C@@]42O [4,12-SECO-4,12-DIOXORYANODIN] | 0.85 | 1.8 | 2 | 1.6 |  |  | 
2 | C=C1CC[C@]2(O)[C@]3(C)C[C@]4(O)O[C@@]2([C@@H]1O)[C@]1(O)O[C@@]3(NNC(=O)c2ccccc2)[C@H](OC(=O)c2ccc[nH]2)[C@](O)(C(C)C)[C@@]14C | 13 | 6.5 | 40 |  |  |  | 
3 | CCCSC[C@H]1CC[C@]2(O)[C@]3(C)C[C@]4(O)O[C@@]2([C@@H]1O)[C@]1(O)[C@@]3(O)[C@H](OC(=O)c2ccc[nH]2)[C@](O)(C(C)C)[C@@]14C | 4 |  | 6 |  | 0.88 |  | 
4 | CC(C)[C@@]1(O)[C@@H](OC(=O)c2ccc[nH]2)[C@@]2(O)[C@@]3(C)C[C@]4(O)O[C@@]5([C@H](O)[C@@H](CSCCO)CC[C@]35O)[C@@]2(O)[C@]14C | 5 |  | 6 |  | 0.86 |  | 
5 | C=C1CC[C@@]2(O)[C@]3(O[C@@]4(O)C[C@]2(C)C(=O)[C@H](OC(=O)c2ccc[nH]2)[C@](O)(C(C)C)[C@@]4(C)C3=O)[C@@H]1O [4,12-SECO-4,12-DIOXODEHYDRORYANODIN] | 4 | 0.97 | 4 | 0.79 | 1.1 |  | 
6 | CC(C)[C@@]1(O)[C@@H](OC(=O)c2ccc[nH]2)/C(=N/OCc2ccccc2)[C@@]2(C)C[C@]3(O)O[C@]4(C(=O)[C@]13C)[C@H](O)[C@@H](C)CC[C@@]42O | 0.8 | 2.1 | 1 | 1.3 | 0.94 |  | 
7 | CC(C)[C@@]1(O)[C@@H](OC(=O)c2ccc[nH]2)[C@@H]2O[C@@]3(O)[C@]45O[C@@](O)(C[C@@]2(C)[C@@]4(O)CC[C@H](C)[C@H]5O)[C@]31C | 27 | 19 | 40 | 28 | 21 |  | 
8 | CON[C@@]12O[C@@]3(O)[C@]45O[C@@](O)(C[C@@]1(C)[C@@]4(O)CC[C@H](C)[C@H]5O)[C@@]3(C)[C@@](O)(C(C)C)[C@H]2OC(=O)c1ccc[nH]1 | 13 | 23 | 8 | 23 | 27 |  | 
9 | CC(C)[C@@]1(O)[C@@H](OC(=O)c2ccc[nH]2)/C(=N/O)[C@@]2(C)C[C@]3(O)O[C@]4(C(=O)[C@]13C)[C@H](O)[C@@H](C)CC[C@@]42O | 2.7 | 0.88 | 6 | 0.76 | 0.78 |  | 
10 | CC(C)[C@@]1(O)[C@@H](OC(=O)c2ccc[nH]2)[C@]2(NO)O[C@H]3[C@]45O[C@@](O)(C[C@@]2(C)[C@@]4(O)CC[C@H](C)[C@H]5O)[C@]31C | 200 | 67 | 100 | 50 | 43 |  | 
11 | CO/N=C1/[C@H](OC(=O)c2ccc[nH]2)[C@](O)(C(C)C)[C@@]2(C)C(=O)[C@]34O[C@@]2(O)C[C@@]1(C)[C@@]3(O)CC[C@H](C)[C@H]4O | 10 | 0.86 | 12 | 0.75 | 0.7 |  | 
12 | CC(C)[C@@]1(O)[C@@H](OC(=O)c2ccc[nH]2)[C@]2(O)O[C@@]3(NO)[C@]45O[C@@](O)(C[C@@]2(C)[C@@]4(O)CC[C@H](C)[C@H]5O)[C@]31C | 20 | 11 | 12 | 9 | 11 |  | 
13 | CC(C)[C@@]1(O)[C@@H](OC(=O)c2ccc[nH]2)[C@@]2(O)[C@@]3(C)C[C@]4(O)O[C@@]5([C@H](O)[C@@H](C)CC[C@]35O)[C@@]2(O)[C@@]14C [RYANODINE] |  |  |  |  |  | 3.3 nM | 0.49 mg/kg
14 | CC(C)[C@@]1(O)[C@@H](OC(=O)c2ccc[nH]2)C(=O)[C@@]2(C)C[C@]3(O)O[C@]4(/C(=N\O)[C@]13C)[C@H](O)[C@@H](C)CC[C@@]42O | 8 | 3.1 | 30 | 1.7 | 1.9 |  | 
15 | C=C1CC[C@]2(O)[C@]3(C)C[C@]4(O)O[C@@]2([C@@H]1O)[C@]1(O)O[C@@]3(NNc2ccccc2)[C@H](OC(=O)c2ccc[nH]2)[C@](O)(C(C)C)[C@@]14C | <2 | 6.1 |  | 5.4 | 2.5 |  | 
16 | CON[C@@]12O[C@@]3(O)[C@H](OC(=O)c4ccc[nH]4)[C@](O)(C(C)C)[C@]1(C)[C@]1(O)C[C@@]3(C)[C@@]3(O)CC[C@H](C)[C@@H](O)[C@@]32O1 | 1.3 |  | 2 |  |  |  | 
17 | CC(C)[C@@]1(O)[C@@H](OC(=O)c2ccc[nH]2)[C@]2(O)O[C@H]3[C@]45O[C@@](O)(C[C@@]2(C)[C@@]4(O)CC[C@H](C)[C@H]5O)[C@]31C | 270 | 64 | 120 | 62 | 54 |  | 0.15 mg/kg
18 | C=C1CC[C@]2(O)[C@]3(C)C[C@]4(O)O[C@@]2([C@@H]1O)[C@]1(/N=N/c2ccccc2)O[C@@]3(O)[C@H](OC(=O)c2ccc[nH]2)[C@](O)(C(C)C)[C@@]14C | 6 | 6.3 |  | 4.7 | 3.6 |  | 
19 | CC(C)[C@@]1(O)[C@@H](OC(=O)c2ccc[nH]2)[C@]2(NO)O[C@@]3(O)[C@]45O[C@@](O)(C[C@@]2(C)[C@@]4(O)CC[C@H](C)[C@H]5O)[C@]31C | 270 | 29 | 200 | 14 | 21 |  | 
20 | C=C1CC[C@]2(O)[C@]3(C)C[C@]4(O)O[C@@]2([C@@H]1O)[C@]1(O)O[C@@]3(NN)[C@H](OC(=O)c2ccc[nH]2)[C@](O)(C(C)C)[C@@]14C | 50 | 14 | 60 | 11 | 14 |  | 
21 | C=C1CC[C@]2(O)[C@]3(C)C[C@]4(O)O[C@@]2([C@@H]1O)[C@]1(O)[C@@]3(O)[C@H](OC(=O)c2ccc[nH]2)[C@](O)(C(C)C)[C@@]14C [DEHYDRORYANODINE] | 90 | 112 | 136 | 91 | 77 |  | 
22 | C=C1CC[C@]2(O)[C@]3(C)C[C@]4(O)O[C@@]2([C@@H]1O)[C@]1(NNC(N)=O)O[C@@]3(O)[C@H](OC(=O)c2ccc[nH]2)[C@](O)(C(C)C)[C@@]14C | <4 | 4.4 |  | 6.1 |  |  | 
23 | CC(C)[C@@]1(O)[C@@H](OC(=O)c2ccc[nH]2)[C@@]2(O)[C@@]3(C)C[C@]4(O)O[C@@]5([C@H](O)[C@@H](CSC(C)(C)C)CC[C@]35O)[C@@]2(O)[C@]14C | 2 |  |  |  | 0.41 |  | 
24 | CC(C)[C@@]1(O)[C@@H](OC(=O)c2ccc[nH]2)[C@@H](O)[C@@]2(C)C[C@]3(O)O[C@@]4([C@H](O)[C@@H](C)CC[C@@]42O)[C@@H](O)[C@]13C |  | 5.3 |  | 4.7 | 5.4 |  | 
25 | C=C1CC[C@]2(O)[C@]3(C)C[C@]4(O)O[C@@]2([C@@H]1O)[C@]1(O)O[C@@]3(NNC(N)=O)[C@H](OC(=O)c2ccc[nH]2)[C@](O)(C(C)C)[C@@]14C | 10 | 6.6 | 6 | 10 |  |  | 
26 | CC(C)[C@@]1(O)[C@@H](OC(=O)c2ccc[nH]2)[C@]2(NOCc3ccccc3)O[C@@]3(O)[C@]45O[C@@](O)(C[C@@]2(C)[C@@]4(O)CC[C@H](C)[C@H]5O)[C@]31C | 2 | 21 |  | 13 | 8.3 |  | 
27 | CON[C@@]12O[C@H]3[C@]45O[C@@](O)(C[C@@]1(C)[C@@]4(O)CC[C@H](C)[C@H]5O)[C@@]3(C)[C@@](O)(C(C)C)[C@H]2OC(=O)c1ccc[nH]1 | 7 | 34 | 20 | 20 | 28 |  | 
28 | C=C1CC[C@]2(O)[C@]3(C)C[C@]4(O)O[C@@]2([C@@H]1O)[C@]1(NNc2ccccc2)O[C@@]3(O)[C@H](OC(=O)c2ccc[nH]2)[C@](O)(C(C)C)[C@@]14C | <1.3 | 3 | <3 | 2.6 | 3.3 |  | 
